The source made the active and inactive calls. The rule behind the calls is not given here.
Assays:
Leishmania major [1] = experiment: Antileishmanial activity against promastigote form of Leishmania major MRHO/IR/75/ER after 24 hrs by MTT assay; assay type: functional, organism-based
Outline: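 Early-log promastigotes (2 × 10⁶/mL) were incubated with serial drug dilutions for 24 h at 25 °C in phenol red-free RPMI 1640 with 10% FBS, 2 mM glutamine and antibiotics, pH ~7.2. MTT at 0.5 mg/mL was added for 4 h at 37 °C, formazan was dissolved in DMSO and read at 492 nm. Controls received medium plus DMSO. IC₅₀ came from linear regression over ≥2 independent triplicate experiments, given as mean ± SD.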

Leishmania major [2] = experiment: Antileishmanial activity against amastigote form of Leishmania major MRHO/IR/75/ER in mouse peritoneal macrophages assessed as decrease in number of amastigotes per macrophage after 24 hrs; assay type: functional, organism-based
Outline: (§1)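 Mouse peritoneal macrophages were seeded on glass coverslips at 1 × 10⁶ per well, and non-adherent cells were washed off after 1 h. Stationary-phase promastigotes were added at 3 per macrophage for 2 h at 37 °C in CO₂, then unbound parasites were washed away. Cells got drug-containing medium for 24 h and were then methanol-fixed and Giemsa-stained, counting 60 cells per well. Infectivity index = % infected macrophages × mean amastigotes per infected cell. Two sets of experiments were run.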

Leishmania major [3] = experiment: Antileishmanial activity against amastigote form of Leishmania major MRHO/IR/75/ER in mouse peritoneal macrophages assessed as decrease in macrophage infectivity after 24 hrs; assay type: functional, organism-based; outline: as §1
Leishmania major [4] = experiment: Antileishmanial activity against amastigote form of Leishmania major MRHO/IR/75/ER in mouse peritoneal macrophages assessed as decrease in infectivity index after 24 hrs; assay type: functional, organism-based; outline: as §1
[5] = Cytotoxicity against mouse peritoneal macrophages assessed as cell viability after 24 hrs by MTT assay; assay type: cell-based; parameters: concentration or dose not given beside the values; settings: peritoneal macrophage cell
Outline: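 Mouse peritoneal macrophages were plated at 2 × 10⁵ cells/well. After adherence, the medium was replaced with compound-containing medium for 24 h at 37 °C, 5% CO₂, with medium-plus-DMSO controls. Viability was read by MTT colorimetric assay.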

[6] = Leishmania major, MRHO/IR/75/ER, 24 h

Molecule | IC50 (Leishmania major [1]; [6]) | Activity (Leishmania major [2]) | Activity (Leishmania major [3]) | Activity (Leishmania major [4]) | Activity [5] | IC50 (Leishmania major [1])
Cn1c([N+](=O)[O-])cnc1-c1nnc(N2CCN(C(=O)c3ccc(Cl)s3)CC2)s1 | 9.35 µM | Active | Active | Active | Non-toxic | –
Cn1c([N+](=O)[O-])cnc1-c1nnc(N2CCN(C(=O)c3cccc(Cl)c3)CC2)s1 | 17.9 µM | – | – | – | Non-toxic | –
Cn1c([N+](=O)[O-])cnc1-c1nnc(N2CCN(C(=O)c3ccc(Cl)cc3)CC2)s1 | 42.9 µM | – | – | – | Non-toxic | –
MEGLUMINE ANTIMONATE | – | – | – | – | 40% | 82 µM
Cn1c([N+](=O)[O-])cnc1-c1nnc(N2CCN(C(=O)c3ccccc3Cl)CC2)s1 | 20.3 µM | – | – | – | Non-toxic | –
Cn1c([N+](=O)[O-])cnc1-c1nnc(N2CCN(C(=O)c3ccccc3)CC2)s1 | 10.4 µM | Active | Active | Active | Non-toxic | –
Cn1c([N+](=O)[O-])cnc1-c1nnc(N2CCN(C(=O)c3ccc(Br)s3)CC2)s1 | 16 µM | – | – | – | Non-toxic | –
Cn1c([N+](=O)[O-])cnc1-c1nnc(N2CCN(C(=O)c3cccs3)CC2)s1 | 25.6 µM | – | – | – | Non-toxic | –
